Shown are actives, neighbours in structure and some others; about 1.7% of the full set was active somewhere.
Runt-CBFb FRET: blocks binding of human RUNX1 Runt domain to CBFb | 220,000 tested, 0.46% active | Cerulean-Runt/Venus-CBFb FRET ratio 530/480, 1 h | inhibition, % at 20 µM | Q01196+Q13951;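 active means inhibition over about 50% at 20 µM in the single-dose screen, limit read from the data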;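 further: 0% = DMSO wells and 100% = excess unlabeled CBFb competitor control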
Target sequence (Q01196 whole entry, looked up, the tested form may be a part): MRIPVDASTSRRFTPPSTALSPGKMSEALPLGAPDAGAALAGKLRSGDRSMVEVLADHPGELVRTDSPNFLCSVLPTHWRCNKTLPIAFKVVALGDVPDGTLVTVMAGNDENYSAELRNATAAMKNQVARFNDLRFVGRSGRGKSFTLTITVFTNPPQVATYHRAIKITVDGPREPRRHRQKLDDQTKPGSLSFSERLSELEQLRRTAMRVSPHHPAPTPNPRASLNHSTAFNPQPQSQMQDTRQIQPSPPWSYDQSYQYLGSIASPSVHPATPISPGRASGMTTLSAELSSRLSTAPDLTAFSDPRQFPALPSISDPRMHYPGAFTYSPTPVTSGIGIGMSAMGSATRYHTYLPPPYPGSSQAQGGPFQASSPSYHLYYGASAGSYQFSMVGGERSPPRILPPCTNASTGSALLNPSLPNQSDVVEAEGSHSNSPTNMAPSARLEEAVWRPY
Target sequence (Q13951 whole entry, looked up, the tested form may be a part): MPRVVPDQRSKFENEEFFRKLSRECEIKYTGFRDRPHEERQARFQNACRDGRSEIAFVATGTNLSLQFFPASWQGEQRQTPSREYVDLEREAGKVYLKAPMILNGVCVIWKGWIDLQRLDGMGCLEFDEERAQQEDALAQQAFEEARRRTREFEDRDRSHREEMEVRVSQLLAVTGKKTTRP
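Assay system: Cerulean-tagged RUNX1 Runt domain (FRET donor) fusion protein / Amount: 100 nM each of Venus-CBFb and Cerulean-Runt domain / Medium: Tris buffer pH 7.5 with salts and BSA / Also added: Venus-CBFb 100 nM / Schedule: 1 h complex formation plus 1 h compound treatment, room temperature / Signal: FRET fluorescence / Read-out: loss of energy transfer signal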
Runt-SMMHC FRET: Runt domain-CBFb-SMMHC interaction inhibition. Q01196+Q13951. Cerulean-Runt/Venus-CBFb-SMMHC FRET ratio 530/480, 1 h. inhibition, % at 20 µM. 220,000 tested, 0.74% active. AID 1434;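 active means mean inhibition across duplicate retests at 20 µM reaching about 50%, limit read from the data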;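 further: 0% = DMSO wells and 100% = wells with excess untagged CBFb-SMMHC; inhibitors lower the FRET ratio by blocking Runt binding to CBFb-SMMHC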
RanGTP-Impb inh: inhibitors of RanGTP-importin-beta interaction, primary screen, biochemical, FRET, CFP-Ran, YFP-importin-beta, homogeneous; cell-free CFP-Ran/YFP-importin-beta FRET ratio; inhibition, % (test concentration not listed); 300,000 tested, 1.1% active; AID 2216;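 active means more than half of the replicate wells show a fall in the fluorescence ratio signal beyond about 16%, limit read from the data, passing the limit was not always enough; inconclusive means exactly half of the replicate wells pass the set limit; inactive means fewer than half of replicates pass the limit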;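 further: 0% = DMSO wells and 100% = Ran loaded with GDP instead of GTP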
Hck Nef HTS: human Hck-Nef kinase inhibition | P08631 | Recombinant Hck-YEEI plus Nef, Z-Lyte FRET kinase assay | inhibition, % at 20 µM | 220,000 tested, 0.68% active;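 active means Hck-Nef kinase inhibition above about 50%, limit read from the data; inactive means inhibition below that limit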;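 further: 0% = DMSO with Hck plus Nef and 100% = Hck alone without Nef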
The depositor's hits bear a star; u = inconclusive; x = no result given; + = active, no number.

SMILES | Runt-CBFb FRET | Runt-SMMHC FRET | RanGTP-Impb inh | Hck Nef HTS
Cc1c(C(=O)O)cccc1-n1c(C)cc(/C=N/Nc2ccc([N+](=O)[O-])cn2)c1C | -9 | -18 | 3 | 62*
CCn1c(C)c(C(C)=O)c(N2CCN(c3ccccc3)CC2)nc1=S | -62 | 11 | 19* | 2
CCCCn1c(NCc2ccccc2NS(=O)(=O)c2ccc(C)cc2)nc2ccccc21 | 0 | -1 | 3 | 2
COC(=O)c1c(NC(=O)CCNCc2ccco2)sc2c1CCC2 | 0 | -2 | -2 | 3
C=CCN1C=C/C(=C\C=C(C#N)C#N)c2ccccc21 | 0 | 15 | -6 | 0
Cc1ccc(S(=O)(=O)NC(=O)c2cc(C)n(CCCN3CCOCC3)c2C)cc1 | 10 | 24 | 60* | 1
COC(=O)c1ccc2nc(Nc3nc4ccc(F)cc4s3)sc2c1 | 16 | 30 | 6 | 14
NC1=NC[C@@H](Cc2ccc(O)cc2)N1CCC12CC3CC(CC(C3)C1)C2 | x | x | -1 | x
COCCN(CCOC)Cc1c(O)ccc2c1O/C(=C\c1ccc(C)o1)C2=O | x | x | -63 | x
CN1/C(=C\C(=O)Nc2ccc(F)cc2)C(C)(C)c2ccccc21 | -2 | -6 | 0 | 0
O=C(COC(=O)c1ccc(NS(=O)(=O)c2cccs2)cc1)NCc1ccco1 | 7 | -7 | 6 | 57*
CCOC(=O)/C=C(C)\C=C\c1c[nH]c2ccccc12 | 2 | -3 | 2 | 0
Cc1cc(N2C(=O)C(O)=C(C(=O)c3cc4ccccc4o3)C2c2ccc(Br)cc2)no1 (centres undefined) | x | x | 47* | x
COc1cc(/C=C2\SC(=O)N(CCNC(=O)c3sc4cc(F)ccc4c3Cl)C2=O)cc(OC)c1OC | -21 | -54 | 1 | 55*
CS(=O)(=O)CCC(C(=O)OCC(=O)c1ccc(Cl)cc1)N1C(=O)c2ccccc2C1=O (centres undefined) | -1 | 0 | 1 | -1
Cc1ccccc1-n1c(=O)cc(N2CCN(Cc3ccccc3)CC2)[nH]c1=O | 1 | -8 | 9 | 0
O=C(Nc1cc(F)c(Br)cc1F)c1ccc(Cl)cc1 | 1 | -1 | -3 | 15
COc1ccc(CCNC(=O)C2CCN(c3nccc(C)n3)CC2)cc1 | 1 | 2 | 1 | 3
c1cc2ccc3ccc(CN4CCOCC4)c4ccc(c1)c2c34 | x | 10 | 45* | 0
C=CCc1ccccc1OCC(=O)N/N=C/c1ccc(OC(C)=O)cc1OC(C)=O | 3 | 16 | -2 | 21
COc1ccc(CCn2c(=N)c(C(=O)NCc3ccco3)cc3c(=O)n4ccccc4nc32)cc1 | 87* | 1 | 22* | 12
CCCc1cc(N2CCN(C(=O)c3ccco3)CC2)n2c(nc3ccccc32)c1C#N | 23 | 65* | 31* | 8
O=c1[nH]c2cc3c(cc2cc1CN(Cc1nnnn1CC1CCCO1)C1CCCCC1)OCO3 (centres undefined) | 18 | 57* | -103 | 2
Cc1ccc(CNc2ncnc3cc(Cl)ccc23)o1 | 2 | -3 | 4 | -14
CCN(c1ccccc1)S(=O)(=O)c1cc(C(=O)Oc2ccc3c(C)cc(=O)oc3c2)ccc1C | 13 | 25 | -4 | 56*
SMILES | Runt-CBFb FRET | Runt-SMMHC FRET | RanGTP-Impb inh | Hck Nef HTS
CC(C(=O)O)N1C(=O)/C(=C/C=C/c2ccco2)SC1=S (centres undefined) | x | 4 | -12 | 69*
CC1(C)CC(=O)C=C(NNC(=O)c2ccccc2O)C1 | x | -74 | 3 | 2
COc1cc(OC)c(/C=C2\SC(=O)N(CC(=O)Nc3ccccc3F)C2=O)c(OC)c1 | x | x | 46* | x
O=C(COC(=O)c1cc(S(=O)(=O)NCc2ccccc2)ccc1O)c1cc2ccccc2o1 | 0 | -3 | 1 | 6
CCOC(=O)C1=C(C)NC(C)=C(C(=O)OCC)C1C(=O)OCC(=O)N1CCc2ccccc2C1 | -6 | -2 | 2 | 4
O=C(COc1ncnc2ccccc12)Nc1ccccc1[N+](=O)[O-] | -1 | 1 | -3 | 25
Cc1cccn2c(=O)c3cc(C(=O)NCC4CCCO4)c(=N)n(Cc4cccnc4)c3nc12 (centres undefined) | 18 | 57* | x | 118*
CCOCCCn1c(=NC(=O)c2ccc(OC)c(OC)c2)c(C#N)cc2c(=O)n3cccc(C)c3nc21 | 106* | 143* | 86* | 13
CN(C)C(CNS(=O)(=O)c1ccc2ccccc2c1)c1ccccc1 (centres undefined) | x | x | -6 | x
CC(C)OCCCn1c(=NC(=O)c2cccs2)c(C#N)cc2c(=O)n3ccccc3nc21 | 77* | 81* | 103* | 23
CCOCCCNc1nc2c(-c3ccccc3)nnn2c2ccccc12 | -5 | -3 | 34* | -7
O=c1ccc(C(F)(F)F)cn1Cc1cc(=O)n2cc(Br)ccc2n1 | -3 | -8 | 4 | 26

Screens: PubChem, several laboratories
